Series [1] is described as follows: Oral bioavailability in Sprague-Dawley rat at 1.3 mg/kg, iv or 3.4 mg/kg, po. The conditions noted are these: in vivo. The class given is ADME, organism-based. In outline:
(§1)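 Single intravenous or oral doses given to Sprague-Dawley rats. Values are reported as means: Cmax (ng/mL), half-life (min), plasma clearance (mL/min/kg), steady-state volume of distribution (L/kg) and oral bioavailability F (%).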

Series [2] concerns the target T1, RNA-directed RNA polymerase (Hepacivirus hominis, UniProt O39930). Kind of series: Inhibitory activity against HCV delta 21 NS5B RNA polymerase by SPA assay. More on the design: species or system Hepatitis C virus subtype 1b.
Series [3] is described as follows: Oral bioavailability in cynomolgus monkey at 0.8 mg/kg, iv or 4.0 mg/kg, po. The class given is ADME, organism-based, Macaca fascicularis. The conditions noted are these: in vivo. In outline:
(§2)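 Single-dose study, with separate intravenous and oral administrations at the listed mg/kg. Plasma concentrations were followed over time, and mean values were derived for Cmax, T1/2, clearance (mL/min/kg), Vdss (L/kg) and oral bioavailability (%).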

Series [4] is described as follows: Cmax in cynomolgus monkey at 0.8 mg/kg, iv or 4.0 mg/kg, po. The conditions noted are these: in vivo. The class given is ADME, organism-based, Macaca fascicularis. The method in brief:
as §2

The target of series [5] is Cytochrome P450 3A4 (Homo sapiens, UniProt P08684). In words: Effect on CYP3A4 induction. Type of series: ADME.
The test system of series [6] is Hepatitis C virus. Kind of series: Protein binding in Huh7 cells using HCV 1b replicon by a replicon cell assay in presence of HSA. The class given is functional, organism-based, Hepacivirus hominis. The settings on record: genotype 1b, Huh-7. On the technique in general: Replicon systems follow genome replication, usually without infectious particles.
A short description of series [7]: Oral bioavailability in Beagle dog at 0.8 mg/kg, iv or 4.0 mg/kg, po. The conditions noted are these: in vivo. Type of series: ADME, organism-based, Canis lupus familiaris. The method in brief: as §2
Series [8] in a line: Half life in Beagle dog at 0.8 mg/kg, iv or 4.0mg/kg, po. Type of series: ADME, organism-based, Canis lupus familiaris. More on the design: dose 0.8 mg/kg. The settings on record: in vivo. In outline: as §2
Series [9] deals with Genome polyprotein (GB virus-B, UniProt Q69422). Kind of series: Inhibitory activity against virus GBV-B polymerase.
In series [10] the target is T2, DNA polymerase alpha catalytic subunit (Homo sapiens, UniProt P09884).
T2 sequence (P09884 whole entry): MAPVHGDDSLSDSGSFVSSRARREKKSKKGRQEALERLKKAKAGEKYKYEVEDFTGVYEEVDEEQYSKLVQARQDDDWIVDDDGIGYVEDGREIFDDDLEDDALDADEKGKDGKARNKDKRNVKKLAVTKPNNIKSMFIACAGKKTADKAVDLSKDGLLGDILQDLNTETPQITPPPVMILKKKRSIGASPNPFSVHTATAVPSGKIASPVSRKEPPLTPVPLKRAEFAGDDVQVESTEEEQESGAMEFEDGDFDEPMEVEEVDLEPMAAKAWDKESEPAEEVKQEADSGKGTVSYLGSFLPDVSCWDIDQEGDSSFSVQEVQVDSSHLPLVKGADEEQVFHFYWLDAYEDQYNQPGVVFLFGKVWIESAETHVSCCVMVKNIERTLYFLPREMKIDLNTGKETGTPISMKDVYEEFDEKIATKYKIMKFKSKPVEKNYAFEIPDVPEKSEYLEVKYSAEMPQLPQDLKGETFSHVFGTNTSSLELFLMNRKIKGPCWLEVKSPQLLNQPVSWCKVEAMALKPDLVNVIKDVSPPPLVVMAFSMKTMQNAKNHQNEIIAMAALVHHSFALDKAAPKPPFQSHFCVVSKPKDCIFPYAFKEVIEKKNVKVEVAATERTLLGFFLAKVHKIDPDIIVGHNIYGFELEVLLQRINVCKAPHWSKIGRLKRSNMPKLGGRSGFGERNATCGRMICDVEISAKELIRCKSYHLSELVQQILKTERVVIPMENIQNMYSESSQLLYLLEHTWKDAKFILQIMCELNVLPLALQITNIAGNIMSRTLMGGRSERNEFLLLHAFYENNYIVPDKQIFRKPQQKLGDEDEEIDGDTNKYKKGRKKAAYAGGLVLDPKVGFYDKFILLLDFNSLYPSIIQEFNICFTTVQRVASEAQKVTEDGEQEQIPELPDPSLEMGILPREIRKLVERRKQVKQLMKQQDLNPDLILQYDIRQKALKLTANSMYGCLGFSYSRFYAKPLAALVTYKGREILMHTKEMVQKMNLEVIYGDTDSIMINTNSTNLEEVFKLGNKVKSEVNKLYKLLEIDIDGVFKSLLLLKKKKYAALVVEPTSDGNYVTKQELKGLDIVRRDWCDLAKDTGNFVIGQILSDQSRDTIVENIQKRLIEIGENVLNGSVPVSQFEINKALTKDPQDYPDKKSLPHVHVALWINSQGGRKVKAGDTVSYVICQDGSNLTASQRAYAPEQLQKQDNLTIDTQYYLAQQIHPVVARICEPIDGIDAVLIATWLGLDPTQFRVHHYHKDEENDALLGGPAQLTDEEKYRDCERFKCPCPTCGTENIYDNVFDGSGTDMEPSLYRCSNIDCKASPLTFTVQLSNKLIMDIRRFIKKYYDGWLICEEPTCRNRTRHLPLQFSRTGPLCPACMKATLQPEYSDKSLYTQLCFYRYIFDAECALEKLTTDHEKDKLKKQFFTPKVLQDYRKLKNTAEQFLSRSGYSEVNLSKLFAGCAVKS
In words: Inhibitory activity against human DNA-polymerase-alpha.

The target of series [11] is RNA-directed RNA polymerase (Hepacivirus hominis) (UniProt O39930). In words: Inhibition of HCV RNA replication in Huh7 cells. Type of series: functional, cell-based. The conditions noted are these: Huh-7. In outline: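 Huh-7 subgenomic replicon cells were seeded at 3 × 10³/well in DMEM with 10% FCS, 1% NEAA and 1 mg/mL G418, and allowed 4 h to attach. Eleven 2.5-fold DMSO dilutions were added (final 10,000 to 1.0 nM) and cells incubated 40 h. Neo RNA was measured by TaqMan RT-PCR, normalised to cyclophilin against DMSO controls; n = 8 wells per dilution.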

Series [12] addresses T1, RNA-directed RNA polymerase. In words: Inhibitory activity against HCV 1a NS5B RNA polymerase.
In series [13] the target is DNA polymerase beta (Homo sapiens, UniProt P06746). In words: Inhibitory activity against human DNA-polymerase-beta.
Series [14] relates to Hepatitis C virus. Kind of series: Protein binding in Huh7 cells using HCV 1b replicon by a replicon cell assay. The class given is functional, organism-based, Hepacivirus hominis. The settings on record: genotype 1b, Huh-7. The method in brief: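 Replicon assay in Huh-7 cells run with α-acid glycoprotein, human serum albumin, or both added to the medium, to assess the effect of plasma protein binding on cellular activity.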

Series [15] is described as follows: Cmax in Beagle dog at 0.8 mg/kg, iv or 4.0 mg/kg, po. The class given is ADME, organism-based, Canis lupus familiaris. The settings on record: in vivo. In outline: as §2
Series [16] can be described thus: Cmax in Sprague-Dawley rat at 1.3 mg/kg, iv or 3.4 mg/kg, po. The class given is ADME, organism-based. The settings on record: in vivo. In outline:
as §1

Series [17] in a line: Clearance in Sprague-Dawley rat at 1.3 mg/kg, iv or 3.4 mg/kg, po. The settings on record: in vivo. Type of series: ADME, organism-based. The method in brief: as §1
The nature of series [18]: Volume of distribution in Sprague-Dawley rat at 1.3 mg/kg, iv or 3.4 mg/kg, po. The conditions noted are these: in vivo, read-out: Vdss. Type of series: ADME, organism-based. In outline:
as §1

Series [19] deals with RNA-directed RNA polymerase (Hepacivirus hominis) (UniProt O39930). In words: Inhibitory activity against HCV 3a NS5B RNA at 10 uM.

From ChEMBL document CHEMBL1148625, “3-(1,1-dioxo-2H-(1,2,4)-benzothiadiazin-3-yl)-4-hydroxy-2(1H)-quinolinones, potent inhibitors of hepatitis C virus RNA-dependent RNA polymerase” (J Med Chem, 2006) come the findings set out here.

SMILES strings stand for the structures.

T1 sequence (O39930 whole entry): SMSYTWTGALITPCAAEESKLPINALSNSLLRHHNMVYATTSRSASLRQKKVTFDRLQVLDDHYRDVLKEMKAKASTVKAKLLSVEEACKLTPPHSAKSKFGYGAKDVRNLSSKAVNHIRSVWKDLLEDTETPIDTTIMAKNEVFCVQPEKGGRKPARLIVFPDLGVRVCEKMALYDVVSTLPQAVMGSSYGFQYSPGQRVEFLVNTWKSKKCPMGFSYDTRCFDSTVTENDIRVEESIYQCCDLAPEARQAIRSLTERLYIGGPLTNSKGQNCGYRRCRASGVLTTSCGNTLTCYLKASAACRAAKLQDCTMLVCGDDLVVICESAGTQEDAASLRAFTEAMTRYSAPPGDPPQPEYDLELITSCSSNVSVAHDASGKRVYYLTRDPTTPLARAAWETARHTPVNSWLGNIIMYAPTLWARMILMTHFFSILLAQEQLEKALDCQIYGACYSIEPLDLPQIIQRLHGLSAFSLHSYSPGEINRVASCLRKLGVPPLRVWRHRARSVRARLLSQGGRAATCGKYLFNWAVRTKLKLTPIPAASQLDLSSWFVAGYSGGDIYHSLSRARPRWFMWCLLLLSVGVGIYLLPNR
Sequence of RNA-directed RNA polymerase (Hepacivirus hominis) (O39930 1-591): as the sequence (O39930 whole entry) above
Sequence of Cytochrome P450 3A4 (P08684 whole entry): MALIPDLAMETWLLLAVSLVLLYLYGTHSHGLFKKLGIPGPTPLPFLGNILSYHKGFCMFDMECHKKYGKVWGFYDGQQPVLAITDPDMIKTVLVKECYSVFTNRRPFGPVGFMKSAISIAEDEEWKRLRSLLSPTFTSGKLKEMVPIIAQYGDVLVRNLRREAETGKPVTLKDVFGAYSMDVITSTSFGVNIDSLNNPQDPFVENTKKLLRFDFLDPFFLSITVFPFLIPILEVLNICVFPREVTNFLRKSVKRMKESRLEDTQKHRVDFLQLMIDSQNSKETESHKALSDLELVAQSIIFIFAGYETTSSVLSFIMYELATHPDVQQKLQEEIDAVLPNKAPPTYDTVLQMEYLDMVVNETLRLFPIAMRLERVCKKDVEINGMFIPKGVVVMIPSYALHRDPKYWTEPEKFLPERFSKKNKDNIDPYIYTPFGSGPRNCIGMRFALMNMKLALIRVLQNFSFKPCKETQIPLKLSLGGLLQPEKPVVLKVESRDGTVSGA
Sequence of Genome polyprotein (Q69422 2275-2864 limits assumed): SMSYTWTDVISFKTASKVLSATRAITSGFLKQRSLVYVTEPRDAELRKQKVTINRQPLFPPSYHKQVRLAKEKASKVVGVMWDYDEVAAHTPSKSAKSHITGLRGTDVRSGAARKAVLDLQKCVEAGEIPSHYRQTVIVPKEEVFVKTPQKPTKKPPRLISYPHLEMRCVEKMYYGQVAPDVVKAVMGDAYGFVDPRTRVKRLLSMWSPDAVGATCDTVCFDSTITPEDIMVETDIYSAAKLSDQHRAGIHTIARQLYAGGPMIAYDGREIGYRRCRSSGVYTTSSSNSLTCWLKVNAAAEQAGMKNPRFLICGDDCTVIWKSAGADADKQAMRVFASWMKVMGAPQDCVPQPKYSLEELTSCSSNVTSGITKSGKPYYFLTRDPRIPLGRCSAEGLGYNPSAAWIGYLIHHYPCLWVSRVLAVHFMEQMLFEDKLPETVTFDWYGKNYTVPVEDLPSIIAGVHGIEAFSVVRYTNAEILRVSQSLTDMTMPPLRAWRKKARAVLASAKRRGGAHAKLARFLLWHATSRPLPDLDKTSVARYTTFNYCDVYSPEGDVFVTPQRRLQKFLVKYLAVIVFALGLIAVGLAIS

Usually bioavailability stands for dose-corrected exposure relative to a reference, in per cent. By IC50 is commonly meant the concentration that gives 50% inhibition. The term Cmax denotes the maximum level reached in the sampled fluid or tissue. A word on the EC50: it is the concentration giving half of the maximal effect. A word on the half-life: it is the time needed for the level to fall by half in the phase considered. As a reminder, the EC90 is the concentration needed for an effect of 90%. As a reminder, the inhibition is the change of the read-out against control, counted positive when it falls. For `O=c1c(C2=Nc3ccccc3S(=O)(=O)N2)c(O)c2cc(F)ccc2n1CCC1CC1`, the bioavailability in series [1] is 44%; in [3] it was over 53%; in series [7], over 35%. Moreover, the IC50 was 10 nM in [2]; over 50000 nM in series [9]; over 50000 nM in series [10]; 49 nM in series [12]; over 50000 nM in series [13]. In addition, the Cmax is 5440 ng/mL in [4], 4460 ng/mL in [15] and 4140 ng/mL in [16]. In addition, in series [5], the outcome was Active. Further, the EC50 in series [6] was 13000 nM; in series [14], 38 nM. Also, in series [8], the half-life worked out at 1.72 h. The concentration for an effect of 90% (EC90) in series [11] came out at 207 nM. This compound registered a clearance in series [17] of 1.4 mL/min/kg. For the same compound, in series [18], the Vd came out at 0.36 L/kg. Further, the inhibition in series [19] turned out to be 60%.
